Reference: ChEMBL document CHEMBL4190199, “Antimalarial Activities of Alkyl Cyclohexenone Derivatives Isolated from the Leaves of Poupartia borbonica” (J Nat Prod, 2017)
In brackets after ≈: the same amount, converted by molar mass. Each block holds one compound with its values, some of them ahead of it.

Key:
Plasmodium falciparum [1] = assay: Antiplasmodial activity against asexual erythrocyte stage of chloroquine-sensitive Plasmodium falciparum 3D7 infected in human red blood cells after 48 hrs by lactate dehydrogenase assay; assay type: functional, organism-based; conditions: 3D7, 48 h
Outline: (§1)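 P. falciparum asexual blood stages in human A+ erythrocytes, RPMI 1640 with HEPES, NaHCO3, glutamine, glucose, hypoxanthine, gentamycin and 10% human A+ serum. Parasitemia 2%, hematocrit 1%. Eight 2-fold dilutions in triplicate, DMSO at most 1%. After 48 h, growth read by pLDH activity. Artemisinin positive control. IC50 read from graphs.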

Plasmodium falciparum [2] = assay: Antiplasmodial activity against asexual erythrocyte stage of chloroquine-resistant Plasmodium falciparum W2 infected in human red blood cells after 48 hrs by lactate dehydrogenase assay; assay type: functional, organism-based; conditions: W2, 48 h; outline: as §1
Danio rerio [3] = species: Danio rerio; assay: Toxicity in 72 hrs post fertilized zebra fish embryo assessed as decrease in pericardial function measured after third treatment dose replaced once daily for 3 days; assay type: organism-based; conditions: zebrafish, in vivo
Outline: (§2)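 Dechorionated zebrafish embryos, 25 per condition, duplicate geometric series. The first step spanned 10 to 0.001 µg/mL and the second was narrowed to 10 to 1 µg/mL. Compound was diluted from DMSO in fish medium, final DMSO at most 0.4%. Treatment was renewed daily for 3 days, with untreated and 0.4% DMSO controls. Embryos were observed daily until 72 hpf.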

HeLa = assay: Cytotoxicity against human HeLa cells after 48 hrs by WST-1 assay; assay type: functional, cell-based
Outline: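 HeLa cells seeded at 6000 per well in medium containing test compounds and incubated 48 h. WST-1 then added for 30 min at 37 °C, absorbance read at 450 nm. Results expressed as percent of untreated control cells; IC50 taken from graphs.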

[4] = Hemolytic activity in human RBC at 10 ug/ml after 1 hr relative to control; assay type: ADME, cell-based, Erythrocyte; conditions: red blood cells, read-out: Activity
Outline: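 Human A+ erythrocytes, 10% (v/v) in PBS, incubated in triplicate with compounds at final 10 µg/mL (DMSO <1%) for 1 h at room temperature with agitation. Mixtures centrifuged 5 min at 2000 rpm, supernatant absorbance read at 550 nm. 1% (v/v) Triton X-100 served as 100% lysis and PBS as 0% lysis.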

Danio rerio [5] = species: Danio rerio; assay: Toxicity in 24 to 72 hrs post fertilized zebra fish embryo assessed as embryo disintegration at 3 to 10 ug/ml replaced once daily for 3 days; assay type: organism-based; conditions: zebrafish, in vivo; outline: as §2
Danio rerio [6] = species: Danio rerio; assay: Toxicity in 72 hrs post fertilized zebra fish embryo assessed as mortality at 1 ug/ml replaced once daily for 3 days; assay type: organism-based; conditions: zebrafish, in vivo; outline: as §2
Danio rerio [7] = species: Danio rerio; assay: Toxicity in 48 hrs post fertilized zebra fish embryo assessed as cumulative mortality at 1 to 10 ug/ml replaced once daily for 3 days; assay type: organism-based; conditions: zebrafish, in vivo, 72 h; outline: as §2
Danio rerio [8] = species: Danio rerio; assay: Toxicity in 72 hrs post fertilized zebra fish embryo assessed as death measured after third treatment dose replaced once daily for 3 days; assay type: organism-based; conditions: zebrafish, in vivo; outline: as §2
Danio rerio [9] = species: Danio rerio; assay: Toxicity in 24 to 72 hrs post fertilized zebra fish embryo assessed as death at 3 to 10 ug/ml measured within 1 day post dose; assay type: organism-based; conditions: zebrafish, in vivo; outline: as §2
Plasmodium berghei [10] = assay: Antimalarial activity against Plasmodium berghei NK173 infected in Swiss mouse assessed as inhibition of parasitemia at 15 mg/kg, ip qd administered 4 hrs post infection for 3 days measured on day 7 by Giemsa staining based microscopy relative to control; assay type: functional
Outline: (§3)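 Female Swiss mice (10 weeks, 25 ± 2 g), groups of five, infected ip with 2 × 10^7 P. berghei NK173 parasitized red cells. 15 mg/kg ip in 7% Tween 80/3% EtOH in sterile water, first dose 4 h post-infection (day 0), then once daily for 3 more days. Parasitemia read on Giemsa-stained tail-blood thin smears (≥500 erythrocytes). Inhibition calculated against vehicle controls at days 5 and 7.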

Danio rerio [11] = species: Danio rerio; assay: Toxicity in 72 hrs post fertilized zebra fish embryo assessed as morphological changes at 1 ug/ml replaced once daily for 3 days; assay type: organism-based; conditions: zebrafish, in vivo; outline: as §2
[12] = Toxicity in 48 hrs post fertilized zebra fish embryo assessed as embryo mortality at 2 ug/ml replaced once daily for 3 days; assay type: organism-based, Danio rerio; conditions: zebrafish, in vivo; read-out: Activity; outline: as §2
Danio rerio [13] = species: Danio rerio; assay: Toxicity in 72 hrs post fertilized zebra fish embryo assessed as body axis deformation measured after third treatment dose replaced once daily for 3 days; assay type: organism-based; conditions: zebrafish, in vivo; outline: as §2
Mus musculus = assay: Toxicity in Swiss mouse assessed as mortality at 15 mg/kg, ip qd measured on day 7; assay type: organism-based; conditions: in vivo
[14] = Selectivity index, ratio of IC50 for human WI38 cells to IC50 for asexual erythrocyte stage of chloroquine-sensitive Plasmodium falciparum 3D7 infected in human red blood cells; assay type: toxicity, cell-based; conditions: read-out: Ratio IC50
[15] = Selectivity index, ratio of IC50 for human WI38 cells to IC50 for asexual erythrocyte stage of chloroquine-resistant Plasmodium falciparum W2 infected in human red blood cells; assay type: toxicity, cell-based; conditions: read-out: Ratio IC50
Danio rerio [16] = species: Danio rerio; assay: Toxicity in 24 to 72 hrs post fertilized zebra fish embryo assessed as death at 10 ug/ml measured within 1 day post dose; assay type: organism-based; conditions: zebrafish, in vivo; outline: as §2
Danio rerio [17] = species: Danio rerio; assay: Toxicity in 72 hrs post fertilized zebra fish embryo assessed as cumulative mortality measured after third treatment dose replaced once daily for 3 days; assay type: organism-based; conditions: zebrafish, in vivo; outline: as §2
Danio rerio [18] = species: Danio rerio; assay: Toxicity in 24 to 72 hrs post fertilized zebra fish embryo assessed as bradycardia at 2 to 2.5 ug/ml replaced once daily for 3 days; assay type: organism-based; conditions: zebrafish, in vivo; outline: as §2
Danio rerio [19] = species: Danio rerio; assay: Toxicity in 24 to 72 hrs post fertilized zebra fish embryo assessed as percentage of bradycardia developed embryos at 2 to 2.5 ug/ml replaced once daily for 3 days measured each day until 72 hrs post fertilization; assay type: organism-based; conditions: zebrafish, in vivo
Outline: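 Dechorionated zebrafish embryos, 25 per condition, exposed from 24 hpf. Compound in DMSO diluted in zebrafish medium (final DMSO at most 0.4%). Treatment replaced once daily for 3 days, with a narrowed 10–1 µg/mL range run in duplicate. Embryos observed daily to 72 hpf for mortality, disintegration, bradycardia and morphology. Untreated and 0.4% DMSO groups of 25 served as controls.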

WI-38 = assay: Cytotoxicity against human WI38 cells after 48 hrs by WST-1 assay; assay type: cell-based; conditions: WI-38, 48 h
Plasmodium berghei [20] = assay: Antimalarial activity against Plasmodium berghei NK173 infected in Swiss mouse assessed as inhibition of parasitemia at 15 mg/kg, ip qd administered 4 hrs post infection for 3 days measured on day 5 by Giemsa staining based microscopy relative to control; assay type: functional; outline: as §3
Plasmodium falciparum [21] = assay: Antiplasmodial activity against chloroquine-sensitive Plasmodium falciparum F32-Tanzania after 48 hrs by [3H]-hypoxanthine incorporation assay; assay type: functional, organism-based

Compound: C[C@@H]1CC[C@H]2[C@@H](C)C(=O)O[C@@H]3O[C@@]4(C)CC[C@@H]1[C@]32OO4 [ARTEMISININ]
IC50 (Plasmodium falciparum [1]): 0.004 to 0.014 µM | IC50 (Plasmodium falciparum [2]): 0.01 to 0.035 µg/mL (≈ 0.0354 to 0.124 µM)

Compound: CCCCCC/C=C\CCCCCCC[C@@H]1C[C@@]2(O)CC(=O)C=C[C@@]2(O)O1
Activity (Danio rerio [3]): Toxic | IC50 (HeLa): 0.8 to 2.1 µg/mL (≈ 2.11 to 5.55 µM) | hemolysis at 1 h, 10 ug/ml [4]: < 1% | Activity (Danio rerio [5]): Toxic | Activity (Danio rerio [6]): Non-Toxic | Activity (Danio rerio [7]): Toxic | Activity (Danio rerio [8]): Toxic | Activity (Danio rerio [9]): Toxic | IC50 (Plasmodium falciparum [1]): 0.34 to 0.9 µM | IC50 (Plasmodium falciparum [2]): 0.21 to 0.55 µg/mL (≈ 0.555 to 1.45 µM) | inhibition in vivo at 15 mg/kg (Plasmodium berghei [10]): 69.5% | Activity (Danio rerio [11]): Non-Toxic | mortality at 72 h, 2 ug/ml [12]: 60% | Activity (Danio rerio [13]): Toxic | Activity (Mus musculus): Toxic | selectivity ratio [14]: 1.76 | selectivity ratio [15]: 2.86 | Activity (Danio rerio [16]): Toxic | Activity (Danio rerio [17]): Toxic | Activity (Danio rerio [18]): Toxic | Activity (Danio rerio [19]): 5% | IC50 (WI-38): 0.6 to 1.58 µg/mL (≈ 1.58 to 4.17 µM) | inhibition in vivo at 15 mg/kg (Plasmodium berghei [20]): 59.1%

Compound: CC[C@@]1(O)C(=O)OCc2c1cc1n(c2=O)Cc2cc3ccccc3nc2-1 [CAMPTOTHECIN]
IC50 (HeLa): 0.08 to 0.23 µg/mL (≈ 0.23 to 0.66 µM) | IC50 (WI-38): 0.03 to 0.086 µg/mL (≈ 0.0861 to 0.247 µM)

Compound: CCCCCC/C=C\CCCCCCCC(=O)C[C@@]1(O)C=CC(=O)[C@@H](O)C1
IC50 (HeLa): 1.31 to 3.45 µg/mL (≈ 3.46 to 9.11 µM) | hemolysis at 1 h, 10 ug/ml [4]: < 1% | IC50 (Plasmodium falciparum [1]): 0.43 to 1.13 µM | IC50 (Plasmodium falciparum [2]): 0.48 to 1.27 µg/mL (≈ 1.27 to 3.35 µM) | selectivity ratio [14]: 2.34 | selectivity ratio [15]: 2.1 | IC50 (WI-38): 1.01 to 2.66 µg/mL (≈ 2.67 to 7.03 µM)

Compound: O=c1c(O)c(-c2ccc(O)c(O)c2)oc2cc(O)cc(O)c12 [QUERCETIN]
IC50 (Plasmodium falciparum [1]): 17.5 µM

IC50 (Plasmodium falciparum [21]): 86.4 µg/mL (≈ 226 µM)
Compound: CCCCCC/C=C\CCCCCCCC(O)C[C@]1(O)C=C[C@@H](O)[C@@H](O)C1 (stereo partly drawn)

Compound: CCCCCCCCCCCCCCC[C@@H]1C[C@@]2(O)CC(=O)C=C[C@@]2(O)O1
IC50 (HeLa): 1.44 to 3.77 µg/mL (≈ 3.78 to 9.91 µM) | hemolysis at 1 h, 10 ug/ml [4]: < 1% | IC50 (Plasmodium falciparum [1]): 0.69 to 1.81 µM | IC50 (Plasmodium falciparum [2]): 0.37 to 0.97 µg/mL (≈ 0.972 to 2.55 µM) | selectivity ratio [14]: 1.51 | selectivity ratio [15]: 2.81 | IC50 (WI-38): 1.04 to 2.73 µg/mL (≈ 2.73 to 7.17 µM)
